Assay results reported in ChEMBL document CHEMBL4028809, “Dual-tail approach to discovery of novel carbonic anhydrase IX inhibitors by simultaneously matching the hydrophobic and hydrophilic halves of the active site” (Eur J Med Chem, 2017).
The source made the active and inactive calls. The calls are words filed in the database; no cut-off is given here.

Experiments:
MDA-MB-231 [1] = assay: Cytotoxicity against human MDA-MB-231 cells assessed as cell viability at 100 uM after 72 hrs under normoxic condition by MTT assay; type: functional; conditions: for viability at 100 µM: MDA-MB-231, 72 h, read-out: Activity
Outline: (§1)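 HT-29 or MDA-MB-231 cells seeded at 5 × 10^4 per well and stabilized 24 h at 37 °C, then exposed to a single 0.1 mM dose for 72 h, in hypoxia (0.5% O2, 5% CO2, balance N2, modular chamber) or normoxia (20% O2, 5% CO2). MTT at 5 mg/mL added for 4 h; formazan dissolved in DMSO; absorbance read at 540 nm.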

HT-29 [2] = assay: Cytotoxicity against human HT-29 cells assessed as cell viability at 100 uM after 72 hrs under normoxic condition by MTT assay relative to control; type: functional; conditions: for viability at 100 µM: HT-29, 72 h, read-out: Activity; outline: as §1
HT-29 [3] = assay: Cytotoxicity against human HT-29 cells assessed as cell viability at 100 uM after 72 hrs under hypoxic condition condition by MTT assay relative to control; type: functional; conditions: for viability at 100 µM: HT-29, 72 h, read-out: Activity; outline: as §1
Carbonic anhydrase 9 = Carbonic anhydrase 9 (Homo sapiens, UniProt Q16790); assay: Inhibition of recombinant human carbonic anhydrase 9 using 4-nitrophenylacetate as substrate pretreated for 15 mins prior to test by spectrophotometric method
MDA-MB-231 [4] = assay: Cytotoxicity against human MDA-MB-231 cells assessed as cell viability at 100 uM after 72 hrs under hypoxic condition by MTT assay; type: functional; conditions: for viability at 100 µM: MDA-MB-231, 72 h, read-out: Activity; outline: as §1
Carbonic anhydrase 2 = Carbonic anhydrase 2 (Homo sapiens, UniProt P00918); assay: Inhibition of recombinant human carbonic anhydrase 2 using 4-nitrophenylacetate as substrate pretreated for 15 mins prior to test by spectrophotometric method

SMILES	viability at 100 µM (MDA-MB-231 [1]) [%]	viability at 100 µM (HT-29 [2]) [%]	viability at 100 µM (HT-29 [3]) [%]	IC50 (Carbonic anhydrase 9) [nM]	viability at 100 µM (MDA-MB-231 [4]) [%]	IC50 (Carbonic anhydrase 2) [µM]	Activity (MDA-MB-231 [1])	Activity (HT-29 [2])	Activity (HT-29 [3])	Activity (MDA-MB-231 [4])
COc1cc(/C=C/C(=O)N[C@@H]2[C@@H](O)[C@H](O)[C@@H](CO)O[C@H]2NC(=S)Nc2ccc(S(N)(=O)=O)cc2)cc(OC)c1OC	89 to 99	73 to 79	63 to 77	46	69.5 to 79.9					
COc1ccc(/C=C/C(=O)O)cc1 [4-METHOXYCINNAMIC ACID]				850000		760				
COc1ccc(/C=C/C(=O)N[C@@H]2[C@@H](O)[C@H](O)[C@@H](CO)O[C@H]2NC(=S)Nc2ccc(S(N)(=O)=O)cc2)c(OC)c1				7			inactive	inactive	inactive	inactive
COc1cccc(/C=C/C(=O)N[C@@H]2[C@@H](O)[C@H](O)[C@@H](CO)O[C@H]2NC(=S)Nc2ccc(S(N)(=O)=O)cc2)c1	89 to 99	73 to 79	63 to 77	95	69.5 to 79.9					
COc1cc(OC)c(OC)cc1/C=C/C(=O)N[C@@H]1[C@@H](O)[C@H](O)[C@@H](CO)O[C@H]1NC(=S)Nc1ccc(S(N)(=O)=O)cc1	89 to 99	73 to 79	63 to 77	37	69.5 to 79.9					
COc1ccccc1/C=C/C(=O)N[C@@H]1[C@@H](O)[C@H](O)[C@@H](CO)O[C@H]1NC(=S)Nc1ccc(S(N)(=O)=O)cc1	89 to 99	73 to 79	63 to 77	60	69.5 to 79.9					
N[C@@H]1[C@@H](O)[C@H](O)[C@@H](CO)O[C@H]1NC(=S)Nc1ccc(S(N)(=O)=O)cc1				667		0.203				
COc1ccc(/C=C/C(=O)N[C@H]2[C@H](OC)O[C@H](CO)[C@@H](O)[C@@H]2O)cc1				20000						
COc1ccc(/C=C/C(=O)N[C@@H]2[C@@H](O)[C@H](O)[C@@H](CO)O[C@H]2NC(=S)Nc2ccc(S(N)(=O)=O)cc2)cc1	89 to 99	73 to 79	63 to 77	152	69.5 to 79.9					
COc1cccc(/C=C/C(=O)N[C@@H]2[C@@H](O)[C@H](O)[C@@H](CO)O[C@H]2NC(=S)Nc2ccc(S(N)(=O)=O)cc2)c1OC	89 to 99	73 to 79	63 to 77	33	69.5 to 79.9					
CC(=O)Nc1nnc(S(N)(=O)=O)s1							inactive	inactive	inactive	inactive
